According to ChEMBL document CHEMBL4651341, “The discovery of a novel series of compounds with single-dose efficacy against juvenile and adult Schistosoma species” (PLoS Negl Trop Dis, 2021):
Converted amounts (≈) assume the structure as drawn.

Columns and labels:
[1] = Concentration required to kill 50% MRC-5 cells as detected by Alamar blue staining; type: toxicity, cell-based, MRC5; conditions: homo sapiens, read-out: TC50 (the source's name)
Schistosoma mansoni [2] = assay: (§1) Concentration required to kill 50% of 42 day old worms 5 days after drug treatment.; type: functional, organism-based; conditions: Puerto Rican, 120 h
Procedure, shortened: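 Adult S. mansoni were perfused from CD1 mice 6 weeks post-infection and washed. They were cultured 3 pairs per well in 1 mL DMEM with 2 mM glutamine, penicillin/streptomycin and 10% FCS […] at 37 °C, 5% CO2. Viability of individual worms was scored on day 5 (120 h).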

[3] = Partition coefficient of compound between n-octanol and PBS (pH7.4); type: physicochemical; conditions: octanol/water, pH 7.4
Procedure, shortened: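 Shake-flask method using octanol and PBS pH 7.4, each pre-saturated with the other. Compound was shaken 2 h at 850 rpm, 25 °C, then the phases were separated by centrifugation and both layers diluted and analysed by LC-MS/MS. LogD = log(octanol AUC × relative dilution / buffer AUC).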

[4] = Solubility at 25 degC of compound (diluted from DMSO) in PBS at pH 7.4 determined after 24h (1h sonication, 22h shaking, 1h sonication) by LCMS/MS; type: physicochemical
Schistosoma mansoni [5] = assay: Concentration required to kill 50% of 21 day old worms 5 days after drug treatment.; type: functional, organism-based; conditions: Puerto Rican, 120 h
Procedure, shortened: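 Juvenile S. mansoni (Puerto Rican strain) were perfused from CD1 mice 3 weeks post-infection and washed. They were cultured 6–8 per well in 200 µL DMEM with 2 mM glutamine, penicillin/streptomycin and 10% FCS at 37 °C, 5% CO2. Viability of individual worms was scored on day 5 after dosing (120 h).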

[6] = Concentration required to kill 50% MRC5 cells as detected by Alamar blue staining; conditions: homo sapiens, read-out: TC50 (the source's name)
Schistosoma haematobium = assay: Concentration required to kill 50% of 84 day old worms 5 days after drug treatment.; type: functional, organism-based; conditions: Egyptian, 120 h
[7] = Mean plasma concentration at 24h in Swiss albino male mice at […] per compound (administered orally in a mixture of 5 compounds to 3 mice) assessed by LCMS/MS.; type: ADME, organism-based; conditions: mouse, po
[8] = Mean volume of distribution at steady state in Swiss albino male mice at 1 mg/kg per compound (administered iv in a mixture of 5 compounds to 3 mice) assessed by LCMS/MS.; type: ADME, organism-based; conditions: mouse, in vivo, read-out: Volume
Procedure, shortened: (§2)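 Male Swiss albino mice (~30 g), 3 per experiment, mostly dosed as mixtures of 5 compounds iv via the lateral tail vein. Vehicle: 10% DMSO/90% 50 mM Na2HPO4 with 0.5% Tween-80. Plasma stored at −20 °C and quantified by LC-MS after acetonitrile precipitation.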

[9] = Mean time to peak plasma concentration in Swiss albino male mice at […] per compound (administered orally in a mixture of 5 compounds to 3 mice) assessed by LCMS/MS.; type: ADME, organism-based; conditions: mouse, po
[10] = Concentration required to kill 50% HepG2 cells as detected by MTT staining; type: toxicity, cell-based; conditions: homo sapiens, read-out: TC50 (the source's name)
[11] = Mean AUC inf in Swiss albino male mice at 1 mg/kg per compound (administered iv in a mixture of 5 compounds to 3 mice) assessed by LCMS/MS.; type: ADME, organism-based; conditions: male, Swiss albino, mouse, in vivo
Procedure, shortened: as §2, with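 “Tween-80. Blood sampled at 5, 15, 30 min and 1, 2, 4, 8, 24 h.” for “Tween-80.”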

[12] = Percentage of parent compound remaining after incubation for 30 minutes with cyropreserved mouse hepatocytes at a concentration of 1uM compound and […], determined by LCMS; type: ADME, tissue-based, Hepatocyte; conditions: cryopreserved mouse hepatocytes, read-out: Stability
Procedure, shortened: (§3)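 Compound was incubated at 1 µM final (2 µM working solution mixed 1:1 with hepatocyte suspension) in supplemented KHB pH 7.4. Conditions: 37 °C, 5% CO2, gentle mixing, duplicates. Reaction quenched with ice-cold acetonitrile containing standard; analysed by LC-MS/MS. % remaining = AUC at t / AUC at T0.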

[13] = Mean half-life in Swiss albino male mice at 1 mg/kg per compound (administered iv in a mixture of 5 compounds to 3 mice) assessed by LCMS/MS.; type: ADME, organism-based; conditions: mouse, in vivo; procedure, shortened: as §2
[14] = Mean oral bioavailability in Swiss albino male mice at […] per compound (administered in a mixture of 5 compounds to 3 mice) assessed by LCMS/MS.; further: dose 2.5 mg/kg; type: ADME, organism-based; conditions: male, Swiss albino, mouse, in vivo, read-out: Bioavailability
[15] = Plasma protein binding determined at 10uM by LC-MS/MS.; type: ADME, cell-free
Procedure, shortened: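 Equilibrium dialysis of plasma spiked at 10 µM (0.1% DMSO) against PBS pH 7.4, 6 h at 37 °C, duplicates. Both chambers analysed by LC-MS/MS after acetonitrile precipitation. % free = buffer/plasma area ratio; recovery also calculated.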

[16] = Mean plasma concentration at 4h in Swiss albino male mice at […] per compound (administered orally in a mixture of 5 compounds to 3 mice) assessed by LCMS/MS.; type: ADME, organism-based; conditions: mouse, po
Schistosoma japonicum = assay: as §1; type: functional, organism-based; conditions: Chinese, 120 h
[17] = Mean observed clearance in Swiss albino male mice at 1 mg/kg per compound (administered iv in a mixture of 5 compounds to 3 mice) assessed by LCMS/MS.; type: ADME, organism-based; conditions: male, Swiss albino, mouse, in vivo, read-out: Clearance (converted)
Procedure, shortened: as §2, with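 “Tween-80. Blood sampled at 5, 15, 30 min and 1, 2, 4, 8, 24 h.” for “Tween-80.”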

[18] = Plasma protein binding determined at 1uM by LC-MS/MS.; type: ADME, cell-free
Schistosoma mansoni [19] = assay: Percentage of worms remaining following treatment of female CD1 mice infected with S. mansoni worms (21 day old - juvenile or 42 day old - adult) with compound by oral gavage. Worms were recovered by portal perfusion with citrate saline 8-14 days post treatment and counted. Percentages are from a mean of 5 or 6 animals.; type: functional, Mus musculus; set-up: concentration or dose not given beside the values
Procedure, shortened: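 Female CD1 mice were infected subcutaneously with 150 cercariae and treated at day 21 (juvenile) or day 42 (adult). Single oral gavage, or two doses 12 h apart, given in 7% Tween-80/3% ethanol/water (sonicated) or in 1:19 DMSO:corn oil. Controls received vehicle only. Worm recoveries are group means, n = 5–6.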

[20] = Percentage of parent compound remaining after incubation for 30 minutes with cyropreserved human hepatocytes at a concentration of 1uM compound and 1 million cells/uL, determined by LCMS/MS; type: ADME, tissue-based, Hepatocyte; conditions: cryopreserved human hepatocytes, read-out: Stability; procedure, shortened: as §3
[21] = Concentration of drug in plasma at 4h following oral drug adminstration at given dose. Determined by LCMS/MS; type: ADME, organism-based; conditions: CD1, mouse
Procedure, shortened: (§4)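 Plasma sampled from the mice of the efficacy experiments, each animal sampled once: one animal per group at 1, 4 and 8 h, two per group at 24 h. Plasma prepared by acetonitrile protein precipitation and analysed by LC-MS against a 10-point calibration line spiked in blank matrix, with QCs at three or more levels.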

[22] = Percentage of parent compound remaining after incubation for 90 minutes with cyropreserved mouse hepatocytes at a concentration of 1uM compound and […], determined by LCMS; type: ADME, tissue-based, Hepatocyte; conditions: cryopreserved mouse hepatocytes, read-out: Stability; procedure, shortened: as §3
[23] = Concentration of drug in plasma at 24h following oral drug adminstration at given dose. Determined by LCMS/MS; type: ADME, organism-based; conditions: CD1, mouse; procedure, shortened: as §4

SMILES	CC50 [1]	EC50 (Schistosoma mansoni [2])	Lipophilicity [3]	solubility kinetic at 24 h [4]	EC50 (Schistosoma mansoni [5])	concentration at 24 h [7]	Vd [8]	Tmax [9]	CC50 [10]	AUC(0-inf) [11]	remaining at 0.5 h, 1 µM [12]	half-life [13]	bioavailability [14]	Binding ([15]; mouse)	concentration at 4 h [16]	clearance [17]	Efficacy (Schistosoma mansoni [19])	remaining at 0.5 h, 1 µM [20]	concentration at 4 h [21]	remaining at 1.5 h, 1 µM [22]	also measured
CC(C)c1cccc(-c2cn3c(-c4ccc(O)cc4)cnc3cn2)c1	30000 nM	1340 nM	3.62 =	0.383 µM (≈ 0.126 µg/mL)	1500 nM	–	–	–	–	–	–	–	–	–	–	–	–	–	–	–	CC50 [6]: > 30000 nM
COc1ccc(-c2c(C(C)C)nc3cnc(-c4cccc(C(F)(F)F)c4)cn23)cc1O	21900 nM	< 82 nM	3.63 =	2.11 µM (≈ 0.902 µg/mL)	65.9 nM	0.1 ng/mL	5.13 L/kg	0.25 h	> 11100 nM	105 ng·h/mL	36.2%	1.92 h	7.84%	99.93%	3.5 ng/mL	79.2 mL/min/kg	–	–	–	–	EC50 (Schistosoma haematobium): 61.2 nM; EC50 (Schistosoma japonicum): 85 nM; Binding ([18]; human): 100%; Binding ([18]; mouse): 100%
Fc1ccc(-c2cn3c(-c4ccc5[nH]ncc5c4F)c(C4CC4)nc3cn2)cc1C(F)(F)F	–	50.7 nM	4.7 =	1.42 µM (≈ 0.647 µg/mL)	36.1 nM	176 ng/mL	4.37 L/kg	1 h	16100 nM	2450 ng·h/mL	81.9%	16.2 h	95.8%	100%	376 ng/mL	3.43 mL/min/kg	88%	95.2%	75 ng/mL	79.5%	Binding ([15]; human): 100%; concentration at 24 h [23]: 60.4 ng/mL
Oc1cc(F)c(-c2c(C3CC3)nc3cnc(-c4ccc(F)c(C(F)(F)F)c4)cn23)c(F)c1	–	44.3 nM	4.34 =	–	33.7 nM	151 ng/mL	1.94 L/kg	0.25 h	8900 nM	3800 ng·h/mL	83.8%	–	69.6%	99.975%	680 ng/mL	2.25 mL/min/kg	75%	42.1%	1040 ng/mL	53%	Binding ([15]; human): 100%; concentration at 24 h [23]: 460 ng/mL
